Among the data in ChEMBL document CHEMBL1123328, “Catechol estrogens of the 1,1,2-triphenylbut-1-ene type: relationship between structure, estradiol receptor affinity, estrogenic and antiestrogenic properties, and mammary tumor inhibiting activities” (1986) are T/C, estrogenic effect and inhibition values, retold here.

For orientation: T/C means the ratio of treated to control. Usually inhibition stands for the percentage by which the read-out fell short of the control.

Assay [1] relates to Mus musculus. The experiment in a line: (§1) In vivo inhibition of hormone-dependent MXT mammary tumor in mice. Format: functional. The method, boiled down:
(§2)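 MXT tumor pieces (~2 mm3) implanted sc into female 8-week-old BDF1 mice, randomized into groups of 10. From day 1 after transplant, compound in olive oil given sc 3 times weekly (equimolar doses) for 6 weeks. Tumors excised and weighed. T/C % = treated/solvent-control tumor weight × 100 (mean of 10); uterus T/C also recorded.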

Assay [2] addresses T1, Estrogen receptor (Mus musculus) (UniProt O08537+P19785). As to the kind of experiment: […] estrogenic effect in immature mice at 500 ug. Format: functional. The method, boiled down:
(§3)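 Uterotrophic assay in immature female NMRI mice (10–12 g at start; 10 per group). Test compound in olive oil given sc daily for three consecutive days. Uteri removed 24 h after the last injection, fixed in Bouin's solution, dried and weighed. Estrogenic effect read as stimulation of uterine growth.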

The subject of assay [3] is Mus musculus. The description is as §1. It is filed as functional. The method, boiled down: as §2
This is another data set of the same source.

Assay [4] has as its target T1, Estrogen receptor (Mus musculus). As to the kind of experiment: In vivo anti-estrogenic effect in immature mice at 0.5 ug. Format: functional, organism-based. In a few lines:
(§4)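 Antiuterotrophic assay in immature female NMRI mice (10–12 g; 10 per group) with estrone-stimulated uterine growth. Test compound in olive oil given sc daily for 3 consecutive days. Uteri taken 24 h after the final dose, Bouin-fixed, dried and weighed. Antiestrogenic effect measured as inhibition of the estrone-driven uterine growth.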

The target is the same in assay [5]. As to the kind of experiment: In vivo anti-estrogenic effect in immature mice at 100 ug. It is filed as functional, organism-based. In a few lines:
as §4

Assay [6] shares this target. The experiment in a line: […] estrogenic effect in immature mice at 1 ug. Format: functional. The method, boiled down:
as §3

For assay [7] the target is unchanged. As to the kind of experiment: In vivo anti-estrogenic effect in immature mice at 5 ug. Format: functional, organism-based. In a few lines:
as §4

T1 sequence (O08537 whole entry, looked up): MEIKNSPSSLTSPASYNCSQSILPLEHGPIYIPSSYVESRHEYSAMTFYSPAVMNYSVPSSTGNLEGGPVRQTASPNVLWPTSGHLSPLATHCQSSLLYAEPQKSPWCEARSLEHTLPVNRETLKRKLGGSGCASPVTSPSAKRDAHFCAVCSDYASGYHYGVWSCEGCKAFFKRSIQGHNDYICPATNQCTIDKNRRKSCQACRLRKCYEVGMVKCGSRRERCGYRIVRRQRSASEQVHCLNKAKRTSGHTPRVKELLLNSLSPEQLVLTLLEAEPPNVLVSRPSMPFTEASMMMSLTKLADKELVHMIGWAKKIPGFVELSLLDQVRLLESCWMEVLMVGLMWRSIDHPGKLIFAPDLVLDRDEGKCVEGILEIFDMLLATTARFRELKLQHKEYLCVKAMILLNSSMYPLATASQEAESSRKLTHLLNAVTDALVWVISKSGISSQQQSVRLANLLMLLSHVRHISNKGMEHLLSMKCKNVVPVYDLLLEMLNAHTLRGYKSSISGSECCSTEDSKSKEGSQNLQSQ
T1 sequence (P19785 whole entry, looked up): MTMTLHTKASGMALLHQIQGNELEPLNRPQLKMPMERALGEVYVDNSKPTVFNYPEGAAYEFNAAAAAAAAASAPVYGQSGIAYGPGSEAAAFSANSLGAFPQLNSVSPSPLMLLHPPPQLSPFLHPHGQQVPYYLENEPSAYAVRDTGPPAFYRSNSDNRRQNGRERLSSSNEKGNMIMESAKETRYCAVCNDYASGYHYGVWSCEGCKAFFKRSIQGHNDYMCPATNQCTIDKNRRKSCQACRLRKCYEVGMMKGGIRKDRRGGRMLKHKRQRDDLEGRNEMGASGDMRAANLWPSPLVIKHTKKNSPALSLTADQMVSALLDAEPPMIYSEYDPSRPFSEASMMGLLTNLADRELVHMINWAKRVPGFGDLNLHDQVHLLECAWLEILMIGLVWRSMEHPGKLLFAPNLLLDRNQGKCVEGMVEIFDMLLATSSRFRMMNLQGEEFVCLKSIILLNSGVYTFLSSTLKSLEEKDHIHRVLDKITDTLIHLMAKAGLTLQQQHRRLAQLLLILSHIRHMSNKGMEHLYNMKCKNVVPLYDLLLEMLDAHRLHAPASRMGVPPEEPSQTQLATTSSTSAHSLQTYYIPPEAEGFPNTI

Consider `CC/C(=C(/c1ccccc1)c1ccc(OC(C)=O)c(OC(C)=O)c1)c1ccccc1`, for which the T/C in the assay with Mus musculus [1] is listed as 17%; in the assay on Mus musculus [3], 106%. Moreover, the estrogenic effect in assay [2] was 66%.

On to `CC/C(=C(\c1ccccc1)c1ccc(OC(C)=O)c(OC(C)=O)c1)c1ccc(OC(C)=O)cc1`, for which the T/C with Mus musculus [1] is recorded as 40%; with Mus musculus [3] it was 113%.

Regarding `CC/C(=C(\c1ccc(OC(C)=O)cc1)c1ccc(OC(C)=O)c(OC(C)=O)c1)c1ccccc1`, the inhibition in assay [4] was found to be 38%. Moreover, the T/C in the assay on Mus musculus [1] was 23%; in the assay on Mus musculus [3], 125%.

In turn, `CCC(=C(c1ccc(OC(C)=O)cc1)c1ccc(OC(C)=O)c(OC(C)=O)c1)c1ccccc1` gave an inhibition in assay [5] of 61%.

On to `CC/C(=C(\c1ccccc1)c1ccc(OC(C)=O)c(OC(C)=O)c1)c1ccc(OC(C)=O)c(OC(C)=O)c1`, for which the T/C stood at 75% in the assay on Mus musculus [1] and 90% in the assay with Mus musculus [3]. In assay [2], this molecule displayed an estrogenic effect of 77%.

For `CCC(=C(c1ccccc1)c1ccccc1)c1ccc(OC(C)=O)c(OC(C)=O)c1`, the T/C in the assay with Mus musculus [1] is listed as 9%; in the assay on Mus musculus [3] it was 115%. In assay [6], the inhibition was found to be 18%.

Take `CC/C(=C(/c1ccccc1)c1ccc(OC(C)=O)c(OC(C)=O)c1)c1ccc(OC(C)=O)c(OC(C)=O)c1`: the T/C with Mus musculus [1] was 84%; in the assay with Mus musculus [3], 99%. The molecule further showed an estrogenic effect in assay [2] of 67%.

With `CC/C(=C(\c1ccccc1)c1ccc(OC(C)=O)c(OC(C)=O)c1)c1cccc(OC(C)=O)c1`, the T/C with Mus musculus [1] is listed as 82%; in the assay with Mus musculus [3], 115%.

Consider `CC/C(=C(/c1ccccc1)c1cccc(OC(C)=O)c1)c1ccc(OC(C)=O)c(OC(C)=O)c1`, for which the results for the T/C in the assay on Mus musculus [1] and in the assay with Mus musculus [3] were 2% and 123%, respectively. The same molecule displayed an estrogenic effect in assay [2] of 61%.

Take `CCC(=C(c1ccc(OC(C)=O)c(OC(C)=O)c1)c1ccc(OC(C)=O)c(OC(C)=O)c1)c1ccccc1`: the values for the T/C in the assay with Mus musculus [1] and in the assay with Mus musculus [3] were 134% and 107%, respectively. Also, in assay [5], the inhibition is 54%. This molecule showed an estrogenic effect in assay [2] of 13%.

On to `CC/C(=C(/c1ccccc1)c1ccc(OC(C)=O)cc1)c1ccc(OC(C)=O)c(OC(C)=O)c1`, for which the T/C came to 2% in the assay with Mus musculus [1] and 183% in the assay on Mus musculus [3].

On to `CC/C(=C(/c1ccccc1)c1ccc(OC(C)=O)c(OC(C)=O)c1)c1cccc(OC(C)=O)c1`, for which the T/C in the assay on Mus musculus [1] stood at 35%; in the assay on Mus musculus [3] it was 103%.

Regarding `CC/C(=C(\c1ccccc1)c1ccc(OC(C)=O)cc1)c1ccc(OC(C)=O)c(OC(C)=O)c1`, the T/C in the assay with Mus musculus [1] came out at 1%; in the assay on Mus musculus [3], 195%.

For the molecule `CC/C(=C(/c1ccc(OC(C)=O)cc1)c1ccc(OC(C)=O)c(OC(C)=O)c1)c1ccccc1`, the inhibition in assay [4] amounted to 0%. In addition, the T/C in the assay on Mus musculus [1] is recorded as 44%; in the assay on Mus musculus [3], 99%.

As to `CC/C(=C(/c1ccccc1)c1ccc(OC(C)=O)c(OC(C)=O)c1)c1ccc(OC(C)=O)cc1`, the T/C is 22% in the assay with Mus musculus [1] and 113% with Mus musculus [3].

`CC/C(=C(\c1ccccc1)c1cccc(OC(C)=O)c1)c1ccc(OC(C)=O)c(OC(C)=O)c1`: the results for the T/C in the assay with Mus musculus [1] and in the assay with Mus musculus [3] were 30% and 87%, respectively. In assay [2], this molecule registered an estrogenic effect of 63%. Moreover, in assay [7], the inhibition came to 53%.

For the molecule `CC/C(=C(\c1ccccc1)c1ccc(OCCN(C)C)cc1)c1ccccc1` [TAMOXIFEN], the T/C in the assay on Mus musculus [1] is recorded as 10%; in the assay with Mus musculus [3], 92%.

For `CC/C(=C(\c1ccccc1)c1ccc(OC(C)=O)c(OC(C)=O)c1)c1ccccc1`, the T/C with Mus musculus [1] came to 19%; in the assay on Mus musculus [3] it was 107%. The estrogenic effect in assay [2] stood at 77%.
